# Assay results from different studies.
# Target: Carbonic anhydrase 2 (CA2, Homo sapiens, UniProt P00918)
# Read-out: enzyme activity
# Mode: inhibitor
# Technique: absorbance
SMILES,pH,IC50
NS(=O)(=O)c1ccc(-c2ccc(Nc3ccc(F)c(Cl)c3)cc2)cc1,,380 nM
CC1=C(/C=C/C(C)=C/C=C/C(C)=C\C(=O)O)C(C)(C)CCC1,pH 7.4,10900 nM
CS(=O)(=O)Nc1ccc(Nc2nc(-c3cc4cc(Br)ccc4oc3=O)cs2)cc1Oc1ccccc1,,380 nM
OC1CCN(c2ccc(/C=N/NC(=S)NC3CCCCC3)cc2)CC1,,465 nM
CN1CCN(c2nc(-c3cc4cc(Br)ccc4oc3=O)cs2)CC1,,4120 nM
NS(=O)(=O)c1ccc(-c2ccc(Nc3ccc(Cl)cc3)cc2)cc1,,2110 nM
Cc1cccc(C)c1NC(=S)N/N=C/c1ccc(N2CCC(O)CC2)cc1,,424 nM
C[C@H]1c2cccc(O)c2C(=O)C2=C(O)[C@]3(O)C(=O)C(C(N)=O)=C(O)[C@@H](N(C)C)[C@@H]3[C@@H](O)[C@@H]21,pH 7.4,14200 nM
NS(=O)(=O)c1cccc(Nc2nc(-c3cc4cc(Br)ccc4oc3=O)cs2)c1,,680 nM
OC1CCN(c2ccc(/C=N/NC(=S)NCCc3ccccc3)cc2)CC1,,641 nM
OCCOCCN1CCN(C(c2ccccc2)c2ccc(Cl)cc2)CC1 (centres unmarked),pH 7.4,18200 nM
